ChEMBL document CHEMBL4699512, “Synthesis of non-nucleoside anti-viral cyclopropylcarboxacyl hydrazones and initial anti-HSV-1 structure-activity relationship studies” (Bioorg Med Chem Lett, 2020)
Activity calls are given as the source filed them. The rule behind the calls is not given here.

Key:
[1] = system: Human alphaherpesvirus 1; assay: Antiviral activity against recombinant EGFP/RFP expressing Herpes simplex virus 1 KOS infected in iPSC-neurons assessed as decrease in proportion of fluorescent cells compound added 2 hr post infection incubated for 48 hrs by flow cytometry analysis; type: functional, organism-based; details: Induced pluripotent stem cell-derived neuron
Summary of the method: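 iPSC-derived neurons infected with recombinant HSV-1 derived from strain KOS, expressing EGFP from the early ICP0 promoter and monomeric RFP from the glycoprotein C promoter. Infection was scored as the proportion of fluorescent cells. Controls were uninfected cells, virus alone, and virus with acyclovir as positive control. The protocol follows the group's earlier procedure.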

[2] = system: Human alphaherpesvirus 1; assay: Potency index, ratio of acyclovir IC50 to compound IC50 for antiviral activity against HSV-1 infected in neuronal progenitor cells; type: functional, Neuronal cell line
[3] = system: Human alphaherpesvirus 1; assay: Antiviral activity against Herpes simplex virus 1 infected in neuronal progenitor cells assessed as decrease in fluorescent cells; type: functional, organism-based; details: Human alphaherpesvirus 1, Neuronal cell line
[4] = system: Neuronal cell line; assay: Cytotoxicity against human neuronal progenitor cells assessed as cell viability at 25 uM; type: cell-based

For `O=C(N/N=C1/CCCc2ccccc21)C1CC1(c1ccccc1)c1ccccc1` (stereo unspecified), the Activity [1] was “inactive”.
For `O=C(N/N=C/c1ccc(Br)cc1)C1CC1(c1ccccc1)c1ccccc1` (stereo unspecified), the Activity [1] was “inactive”.
In the case of `O=C(N/N=C/c1ccc[nH]1)C1CC1(c1ccccc1)c1ccccc1` (stereo unspecified), the Activity [1] is reported as “Active”.
For `O=C(N/N=C/c1ccc2c(c1)OCO2)C1CC1(c1ccccc1)c1ccccc1` (stereo unspecified), the Activity [1] was “Active”.
With `O=C(N/N=C/c1ccc(F)cc1F)C1CC1(c1ccccc1)c1ccccc1` (stereo unspecified) the Activity [1] was “inactive”.
For `CN(C)c1ccc(/C=N/NC(=O)C2CC2(c2ccccc2)c2ccccc2)cc1` (stereo unspecified), the Activity [1] was “inactive”.
For `O=C(N/N=C/c1c[nH]c2ccccc12)C1CC1(c1ccccc1)c1ccccc1` (stereo unspecified), the Activity [1] was “Active”.
In the case of `O=C(N/N=C/c1ccc(Br)o1)C1CC1(c1ccccc1)c1ccccc1` (stereo unspecified), the Activity [1] is reported as “inactive”.
With `O=C(N/N=C/C1CCCCC1)C1CC1(c1ccccc1)c1ccccc1` (stereo unspecified) the Activity [1] was “Active”.
With `O=C(N/N=C/c1ccccn1)C1CC1(c1ccccc1)c1ccccc1` (stereo unspecified) the Activity [1] was “Active”.
`O=C(N/N=C/c1ccccn1)C1CC1(c1ccc(OC(F)(F)F)cc1)c1ccc(OC(F)(F)F)cc1` (stereo unspecified) was tested, and the Activity [1] was “Active”.
With `O=C(N/N=C/c1cccnc1)C1CC1(c1ccccc1)c1ccccc1` (stereo unspecified) the Activity [1] was “inactive”.
With `O=C(N/N=C/c1ncc[nH]1)C1CC1(c1ccccc1)c1ccccc1` (stereo unspecified) the Activity [1] was “inactive”.
`COc1cc(/C=N/NC(=O)C2CC2(c2ccccc2)c2ccccc2)cc(OC)c1OC` (stereo unspecified) was tested, and the Activity [1] was “Active”.
For `O=C(N/N=C/c1ccc[nH]1)C1CC1(c1ccc(OC(F)(F)F)cc1)c1ccc(OC(F)(F)F)cc1` (stereo unspecified), the “Ratio IC50” value [2] was 2, the Activity [1] was “Active” and the IC50 [3] was 14.1 µM. For the same compound, the Activity [4] was “Non-Toxic”.
With `O=C(N/N=C/c1ccc([N+](=O)[O-])cc1)C1CC1(c1ccccc1)c1ccccc1` (stereo unspecified) the Activity [1] was “inactive”.
`O=C(N/N=C/c1c[nH]cn1)C1CC1(c1ccccc1)c1ccccc1` (stereo unspecified) was tested, and the Activity [1] was “inactive”.
With `O=C(N/N=C/c1ccccc1Cl)C1CC1(c1ccccc1)c1ccccc1` (stereo unspecified) the Activity [1] was “Active”.
In the case of `O=C(N/N=C/c1cccs1)C1CC1(c1ccccc1)c1ccccc1` (stereo unspecified), the Activity [1] is reported as “Active”.
`COc1cc(/C=N/NC(=O)C2CC2(c2ccccc2)c2ccccc2)ccc1O` (stereo unspecified) was tested, and the Activity [1] was “inactive”.
With `Nc1nc2c(ncn2COCCO)c(=O)[nH]1` [ACYCLOVIR] the Activity [1] was “Active” and the IC50 [3] was 27.4 µM.
With `O=C(N/N=C/c1ccco1)C1CC1(c1ccccc1)c1ccccc1` (stereo unspecified) the Activity [1] was “Active”.
